KCNK3 block: human KCNK3 channel inhibition, primary screen | CHO-KCNK3 thallium flux, FluxOR fluorescence; stronger effect = lower value | B-score at 10 µM | O14649 | 340,000 compounds, 0.84% hits;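 active means B-score under library mean minus 4 SD, starting fluorescence ratio at most library mean plus 5 SD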;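 further: more negative B-score means stronger inhibition of thallium flux through KCNK3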
KCNK9 inh: inhibitors of human KCNK9 two-pore domain potassium channel. HEK293 KCNK9, FluxOR thallium flux fluorescence; stronger effect = lower value. Q9NPC2. B-score at 10 µM. 310,000 compounds, 1.2% hits;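 active means ratio B-score over 3 SD below the library mean, with starting fluorescence within 5 SD of its mean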;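 further: negative B-score means less thallium flux so channel inhibition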
KCNQ1 pot: potentiates or activates the human KCNQ1 potassium channel. P51787. B-score at 10 µM. 310,000 compounds, 0.35% hits. CHO-K1 KCNQ1, thallium flux FluxOR fluorescence; stronger effect = higher value;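 active means fluorescence ratio B-score, a plate-corrected score, at least three library SD, with initial intensity B-score within 5 SD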
Target sequence (P51787 whole entry, looked up): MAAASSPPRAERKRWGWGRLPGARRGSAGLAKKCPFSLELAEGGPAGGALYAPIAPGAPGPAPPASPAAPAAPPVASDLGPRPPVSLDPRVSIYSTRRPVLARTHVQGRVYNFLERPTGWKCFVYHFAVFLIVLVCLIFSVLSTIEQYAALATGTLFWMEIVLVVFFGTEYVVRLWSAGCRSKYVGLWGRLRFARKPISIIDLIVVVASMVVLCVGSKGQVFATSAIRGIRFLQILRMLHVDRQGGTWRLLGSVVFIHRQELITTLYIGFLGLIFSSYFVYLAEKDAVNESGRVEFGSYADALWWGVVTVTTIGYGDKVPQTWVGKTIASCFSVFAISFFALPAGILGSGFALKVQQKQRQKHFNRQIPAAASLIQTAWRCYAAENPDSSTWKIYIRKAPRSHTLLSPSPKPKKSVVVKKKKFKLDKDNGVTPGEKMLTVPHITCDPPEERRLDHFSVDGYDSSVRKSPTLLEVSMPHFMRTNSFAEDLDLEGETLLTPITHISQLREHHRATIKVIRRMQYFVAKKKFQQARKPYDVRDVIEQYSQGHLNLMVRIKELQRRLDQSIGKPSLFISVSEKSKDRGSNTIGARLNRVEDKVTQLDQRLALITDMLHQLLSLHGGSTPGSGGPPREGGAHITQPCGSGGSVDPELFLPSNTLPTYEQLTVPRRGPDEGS
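assay system = CHO-K1 cells stably expressing KCNQ1 | medium = assay buffer, equal DMSO in all wells | timing = 37 °C overnight plating, 90-min dark dye load, 20-min compound pretreatment | measured by = kinetic FluxOR thallium fluorescence, 10-s 1-Hz baseline, 110-s post-stimulus read | measure = fluorescence change relative to baseline, converted to B score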
hERG protect: compounds protecting human hERG from proarrhythmic drug block; Q12809; 310,000 compounds, 0.51% hits; activation (rescue from dofetilide block), less the hit threshold, % at 10 µM; CHO-hERG, FluxOR thallium flux, dofetilide IC70 present;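 active means activation above the mean of controls blocked by dofetilide plus 5 SD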;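 further: thallium influx through hERG after potassium depolarization seen as dye fluorescence rise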
KCNQ1 inh: blocks the human KCNQ1 potassium channel; CHO-K1 KCNQ1, FluxOR thallium flux fluorescence; stronger effect = higher value; 310,000 compounds, 1.3% hits; B-score at 10 µM;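 active means compounds whose thallium flux B-score, printed positive for inhibition, exceeds three library SD while starting fluorescence stays within three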;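 further: channel opened by potassium depolarization with thallium stimulus after 20 min compound exposure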
KCNK3 inh conf: confirmation of human KCNK3 two-pore domain potassium channel inhibitors | ratio percent of control, % at 10 µM | shares compounds with KCNK3 block | 2,400 compounds, 99% hits | AID 651638 | CHO-KCNK3 thallium flux, FluxOR fluorescence; 0% buffer, 100% carvedilol maximal block;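 active means ratio percent of control, averaged over triplicates, above buffer control mean plus 5 SD, cut at about 64% in these data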;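 further: ratio is the fluorescence rise from min to max over baseline after thallium stimulus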
KCNK3 uninduced: counter-screen for KCNK3 inhibitors: effect in non-induced cells; shares compounds with KCNK3 block; non-induced KCNK3 parental cells, FluxOR thallium flux; stronger effect = lower value; thallium flux ratio (lower = more inhibition) at 10 µM; 2,400 compounds, 40% hits;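 active means thallium flux ratio, averaged over three wells, more than 5 SD below the buffer control mean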;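 further: host cells are CHO cells without KCNK3 induction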
A number is an active result; 0 = inactive; - = no result given. The list is not random: actives were taken first. Their share in the collection is about 3.1%.

SMILES	KCNK3 block	KCNK9 inh	KCNQ1 pot	hERG protect	KCNQ1 inh	KCNK3 inh conf	KCNK3 uninduced
CC1Cc2ccccc2N1Cc1cccc([N+](=O)[O-])c1 (stereo unspecified)	-13.5	0	0	0	0	109.3	0
Cc1nc(N2CCN(c3ccccn3)CC2)c2c(C)c(C(=O)Nc3ccc(F)cc3Cl)sc2n1	0	0	0	0	0	-	-
CCCN1CCc2c(sc(NC(=O)c3ccc(S(=O)(=O)N4CCN(C(=O)OCC)CC4)cc3)c2C(N)=O)C1	-11.3	0	0	0	6	125.0	0.0933
Cc1cccc(C(=O)Nc2cccc3cccnc23)c1	0	0	0	0	0	-	-
COc1ccccc1N1CCN(C2CCCN(C(=O)Cn3cccn3)C2)CC1 (stereo unspecified)	0	0	0	0	0	-	-
O=C(CN(c1ccc(F)cc1)S(=O)(=O)c1ccccc1)NC1CCCCCC1	0	0	0	0	0	-	-
CCn1c(CNC(=O)c2cccc(C)c2)nnc1SCC(=O)N1CCOCC1	0	0	0	0	0	-	-
O=C(Cn1cnc([N+](=O)[O-])n1)c1ccc(O)c(O)c1	-9.2	-8	0	0	0	79	0
CCn1cc(S(=O)(=O)NC(C)c2cc(OC)ccc2OC)cn1 (stereo unspecified)	0	0	0	0	0	-	-
CC12CCC(=O)N1C(C(=O)Nc1nnc(SCc3ccccc3F)s1)CS2 (stereo unspecified)	0	0	0	0	0	-	-
C[C@H](CO)N1C[C@H](C)[C@@H](CN(C)CC2CCCCC2)Oc2c(NC(=O)C3CC3)cccc2C1=O	-12	-	-	-	-	104	0
CCn1c(SCC(=O)Nc2cccc(F)c2)nc2c(c1=O)SC(C)C2 (stereo unspecified)	-8.9	0	0	0	0	88	0
CSc1ccc(CN2CCC(n3nccc3NC(=O)c3ccccc3C)CC2)cc1	0	0	0	0	0	-	-
Cc1c(C(=O)N2CCN(Cc3ccc4c(c3)OCO4)CC2)sc2ncnc(N3CCN(c4ccccc4F)CC3)c12	0	0	0	0	0	-	-
COC(=O)c1c(S(=O)(=O)NCc2ccccc2)sc(C(=O)O)c1C	-10.8	0	0	0	0	120.7	0.158
CCN(CC)CCCN=Cc1c(O)n(Cc2ccccc2)c(=O)c2ccccc12	0	0	0	0	0	-	-
O=C(OCC#CCSc1nc2ccccc2o1)c1cc2ccccc2o1	-10.8	0	0	0	0	104.7	0.153
CCOc1ccc(Br)cc1S(=O)(=O)N1CCSC1	-9	0	0	0	0	88	0
COc1ccccc1-c1oc2ccccc2c1C#CC(C)(C)O	0	-	-	-	-	-	-
CCCOC(=O)c1ccc(NC(=O)CSC2=Nc3ccccc3C3CC=NN23)cc1 (stereo unspecified)	-9	-7	0	0	0	110	0
c1ccc(-c2nc(N3CCCCCC3)nc(-n3ccnc3)n2)cc1	-10	-7	0	0	0	122	0
CCCCC(=O)Nc1cccc(-c2cn3ccccc3n2)c1	-8.7	0	0	0	0	121	0.13
O=C(CCSC1=NCCCN1)c1ccc(F)cc1	0	-	-	-	-	-	-
COCCc1ncc(CN2CCCC(C(=O)Nc3cccc(-c4cccc(C)c4)c3)C2)cn1 (stereo unspecified)	-9	0	0	0	0	91	0
Cc1ccc(NC(=O)COC(=O)CC2SC(N3CCCC3)=NC2=O)cc1 (stereo unspecified)	0	-	-	-	-	-	-
SMILES	KCNK3 block	KCNK9 inh	KCNQ1 pot	hERG protect	KCNQ1 inh	KCNK3 inh conf	KCNK3 uninduced
CC(C(=O)NC1(C#N)CCCCC1)N(C)CC(=O)Nc1ccc(Cl)c(Cl)c1 (stereo unspecified)	0	-	-	-	-	-	-
COc1ccccc1NS(=O)(=O)c1cccc(NC(=O)c2sc3ccccc3c2Cl)c1	-9.1	0	0	0	0	96	0
COc1ccc(OCCOC(=O)CNC(=O)c2cccc(C)c2)cc1	0	0	0	0	0	-	-
CCCc1cc(C(=O)NC2CCCN(Cc3ccccc3F)C2)no1 (stereo unspecified)	0	0	0	0	0	-	-
Cc1cccc(OCCCSc2nc3ccccc3[nH]2)c1	-8.86	0	0	0	0	126.3	0.121
C=CCN(c1nc(C)cc(OC)n1)S(=O)(=O)c1ccccc1	-9.2	0	0	0	0	107	0
CCC(C)(C)n1nnnc1C(c1ccccc1)N1CCc2ccccc2C1 (stereo unspecified)	-9.4	0	0	0	0	110	0
C=CCOC(=O)C1=C(C)NC(C)=C(C(=O)OCC=C)C1c1ccc(C)o1	-10	0	0	0	0	104.0	0
COc1cc(C(=O)N/N=C/c2ccc3c(c2)c2ccccc2n3C)ccc1O	-11	0	0	0	0	100	0
COc1cc(OC)cc(C(=O)Nc2ccc(S(=O)(=O)Nc3nc(C)cc(C)n3)cc2)c1	0	0	0	0	0	-	-
CN(C)S(=O)(=O)Oc1ccsc1C(=O)Nc1cccc(Cl)c1Cl	-9.06	0	0	0	0	87.7	0
O=C(Cn1cnc([N+](=O)[O-])n1)c1ccccc1	0	0	0	0	0	-	-
COc1cccc(-c2nc(CS(=O)(=O)CC(=O)NCCc3ccccc3)c(C)o2)c1	0	0	0	0	0	-	-
CC(=O)Nc1ccc(NC(=O)C(C)OC(=O)c2ccc3ccccc3n2)cc1 (stereo unspecified)	0	-	-	-	-	-	-
Cc1ccc(C(=O)Nc2cccc(NC(=O)c3cccs3)c2)c(C)c1	-10.5	-6.99	0	0	0	85.0	0
Cc1ccc(C2CC(=O)NC(SCc3ccccc3)=C2C#N)cc1 (stereo unspecified)	0	0	0	0	0	-	-
Oc1ccc(Br)cc1-c1nc2cnccn2c1NC1CCCC1	-8.8	0	0	0	0	131	0
Cc1nn(C(C)(C)C)c(OC(=O)c2cccs2)c1Sc1ccccc1	-12	-8.1	0	0	0	101	0
CS(=O)(=O)N1CCN(c2ccccc2NC(=S)NC(=O)c2cccs2)CC1	0	0	0	0	0	-	-
CCn1nnc(NC(=O)COc2ccc(C3CCCCC3)cc2)n1	-9.7	0	0	0	0	94	0.16
CCOC(=O)C1=C(C)Nc2nnnn2C1c1ccccc1Cl (stereo unspecified)	0	-	-	-	-	-	-
CC(CCN1C(Nc2ccccc2)=NC[C@@H]1Cc1ccccc1)c1ccccc1 (stereo partly specified)	0	0	0	0	0	-	-
COc1ccccc1-n1c(SCC(=O)Nc2cc(C)on2)nc2c([nH]c3ccccc32)c1=O	-9.2	0	0	0	0	101	0
CCC(NC(=O)c1ccccc1NC(=O)C(C)(C)C)C(=O)N1CC(C)OC(C)C1 (stereo unspecified)	0	-	-	-	-	-	-
Cc1ccc(S(=O)(=O)Cc2nnnn2-c2ccccc2)cc1	0	0	0	0	0	-	-
CC(C)Cc1nc(N2CCCCC2)c(C#N)c2c1CCC2	-9.6	0	0	0	0	98	0

High-throughput results as filed in PubChem.
